Source: publication PMC12238359 (Scientific Reports, 2025)

Key:
HepG2 cells [1] = experiment: Colony formation assay; assay type: cell-based; settings: HepG2, 14 days
Procedure, shortened: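 HepG2 cells were plated at 1000 per well in 6-well plates. After 24 h they were treated with a range of concentrations, with the medium refreshed every other day, and kept in fresh medium for 10–14 days. Colonies were fixed in methanol for 15 min, stained with 0.5% crystal violet for 15 min, photographed and counted manually.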

γH2AX = γH2AX immunofluorescence assay; assay type: cell-based; settings: HepG2, 24 h, in comparison to SAHA
Procedure, shortened: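 HepG2 cells were grown on coverslips at 1 × 10^5 per well and treated over a concentration range for 24 h. Cells were fixed in 4% formaldehyde, then blocked and permeabilised in PBS-BSA with 0.3% Triton X-100 for 15 min at room temperature. Anti-γH2AX was applied overnight at 4 °C, then goat anti-rabbit IgG (1:500) for 30 min at room temperature. Nuclei were counterstained with DAPI and imaged by confocal microscopy.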

HepG2 cells [2] = experiment: Annexin V-FITC/PI apoptosis analysis; assay type: cell-based; settings: 48 h
Cl-PARP, Cl-caspase 3 = experiment: Western blot of apoptotic proteins; assay type: cell-based; settings: HepG2, 24 h
Procedure, shortened: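 Treated HepG2 lysates (24 h exposure, RIPA buffer with protease inhibitors, BCA-normalised) were denatured at 100 °C for 5 min and run on 10–15% SDS-PAGE, then transferred to PVDF. Membranes were blocked in 5% milk, with primary antibody overnight at 4 °C and HRP secondary for 1 h at room temperature, and developed by ECL. Band intensity was normalised to β-actin; mean ± SD of three separate experiments.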

HepG2 = experiment: In vitro anti-proliferation assay; assay type: cell-based
GSDME-N, Cl-caspase3 = experiment: Western blot of pyroptosis markers; assay type: cell-based; settings: HepG2, 24 h
Procedure, shortened: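 HepG2 cells were treated 24 h at the indicated concentrations, then lysed in RIPA with protease inhibitors (10 min on ice, 4 °C spin). Protein was measured by BCA, and equal amounts were boiled 5 min at 100 °C, run on 10–15% SDS-PAGE and transferred to PVDF. Membranes were blocked in 5% milk, probed with primaries overnight at 4 °C, then HRP secondary 1 h at room temperature. Detection was by ECL, with densitometry against β-actin; data are mean ± SD of three experiments.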

HepG2 cells [3] = experiment: Cell cycle analysis by flow cytometry; assay type: cell-based; settings: HepG2, 0.5μM; for G2/M: control 25.34%; for S: control 32.99%; for G0/G1: control 41.67%
HepG2 cells [4] = experiment: Lactate dehydrogenase; assay type: cell-based; settings: HepG2, 24 h
Procedure, shortened: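 HepG2 cells were seeded at 1 × 10^4 per well and exposed to a range of test compound concentrations for 24 h. Culture supernatant was mixed with LDH detection reagent and kept 30 min in the dark at ambient temperature. OD was read at 490 nm, with each sample in triplicate.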

acetylated H3/H4 = experiment: Western blot of acetylated histone levels in HepG2 cells; assay type: cell-based; settings: HepG2, 0.2, 0.5 µM, 24 h
Procedure, shortened: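 HepG2 cells were exposed to the test compound for 24 h, then lysed in RIPA buffer with protease inhibitors (10 min on ice) and centrifuged at 4 °C. Protein was measured by BCA, and equal amounts were denatured at 100 °C for 5 min. Blots were run on 10–15% SDS-PAGE and transferred to PVDF. Anti-acetyl-H3 was used at 1:1000, overnight at 4 °C, then HRP secondary antibody for 1 h at room temperature, with ECL detection. Bands were quantified against β-actin; mean ± SD of three separate experiments.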

HepG2 cells [5] = experiment: Reactive oxygen species; assay type: cell-based; settings: HepG2, 24 h
HDAC1 = HDAC1 (Homo sapiens, UniProt Q13547); experiment: HDAC inhibitory assay, HDAC1; assay type: biochemical
Sequence of HDAC1 (Q13547 whole entry): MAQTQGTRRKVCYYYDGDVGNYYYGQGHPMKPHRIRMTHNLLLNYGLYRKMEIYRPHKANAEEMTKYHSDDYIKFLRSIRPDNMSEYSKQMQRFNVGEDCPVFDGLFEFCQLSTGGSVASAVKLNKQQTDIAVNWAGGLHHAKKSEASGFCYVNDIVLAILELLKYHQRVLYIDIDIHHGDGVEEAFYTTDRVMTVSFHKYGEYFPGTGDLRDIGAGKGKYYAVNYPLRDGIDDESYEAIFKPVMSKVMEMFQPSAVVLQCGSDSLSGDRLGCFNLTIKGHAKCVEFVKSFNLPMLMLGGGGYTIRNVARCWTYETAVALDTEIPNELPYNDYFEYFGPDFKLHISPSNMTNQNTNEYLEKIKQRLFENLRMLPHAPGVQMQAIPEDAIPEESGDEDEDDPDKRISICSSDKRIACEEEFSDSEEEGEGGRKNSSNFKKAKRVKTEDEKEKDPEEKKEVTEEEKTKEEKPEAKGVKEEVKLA

HDAC6 = biological target: T1, HDAC6 (Homo sapiens, UniProt Q9UBN7); experiment: HDAC inhibitory assay, HDAC6; assay type: biochemical
T1 sequence (Q9UBN7 1-1215): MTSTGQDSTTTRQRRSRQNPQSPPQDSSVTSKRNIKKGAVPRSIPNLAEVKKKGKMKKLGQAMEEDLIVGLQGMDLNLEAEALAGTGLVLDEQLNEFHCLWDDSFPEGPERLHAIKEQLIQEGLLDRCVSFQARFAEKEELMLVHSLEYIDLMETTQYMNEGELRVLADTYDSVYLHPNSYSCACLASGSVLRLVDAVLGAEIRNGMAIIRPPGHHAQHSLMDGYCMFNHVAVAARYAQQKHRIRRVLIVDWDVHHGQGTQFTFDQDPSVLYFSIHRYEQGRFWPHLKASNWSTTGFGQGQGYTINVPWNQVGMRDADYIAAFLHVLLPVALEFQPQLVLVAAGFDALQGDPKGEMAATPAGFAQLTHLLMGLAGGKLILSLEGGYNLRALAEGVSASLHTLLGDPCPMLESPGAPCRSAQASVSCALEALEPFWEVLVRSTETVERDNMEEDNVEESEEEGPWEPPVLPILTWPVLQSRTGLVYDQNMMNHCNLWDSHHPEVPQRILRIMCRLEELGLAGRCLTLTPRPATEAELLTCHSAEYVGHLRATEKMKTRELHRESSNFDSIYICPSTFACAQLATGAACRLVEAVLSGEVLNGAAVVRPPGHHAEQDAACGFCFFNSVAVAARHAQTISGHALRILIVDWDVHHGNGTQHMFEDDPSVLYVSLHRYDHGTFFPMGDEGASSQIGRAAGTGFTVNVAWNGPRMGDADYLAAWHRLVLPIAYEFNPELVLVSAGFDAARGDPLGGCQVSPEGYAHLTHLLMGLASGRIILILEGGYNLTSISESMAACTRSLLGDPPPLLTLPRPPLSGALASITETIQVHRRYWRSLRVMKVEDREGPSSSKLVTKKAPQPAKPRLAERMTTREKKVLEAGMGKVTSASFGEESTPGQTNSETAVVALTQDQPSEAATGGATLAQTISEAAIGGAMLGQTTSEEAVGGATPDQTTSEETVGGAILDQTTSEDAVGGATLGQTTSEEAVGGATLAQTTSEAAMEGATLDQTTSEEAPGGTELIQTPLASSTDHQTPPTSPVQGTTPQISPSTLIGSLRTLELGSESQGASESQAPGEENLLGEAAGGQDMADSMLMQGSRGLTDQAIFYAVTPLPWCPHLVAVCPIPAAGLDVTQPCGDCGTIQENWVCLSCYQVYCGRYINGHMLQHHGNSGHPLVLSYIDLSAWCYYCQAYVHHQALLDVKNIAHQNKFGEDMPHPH

CDK4 and Cyclin D1 = experiment: Western blot of cell cycle regulators; assay type: cell-based; settings: HepG2, 24 h
Procedure, shortened: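 For the immunoblot, HepG2 cells were treated at several concentrations for 24 h and lysed in RIPA buffer with protease inhibitors. Equal BCA-quantified protein was boiled for 5 min and resolved on 10–15% SDS-PAGE, then transferred to PVDF. Blots were blocked in 5% milk, incubated with primary antibody overnight at 4 °C and HRP secondary for 1 h, and detected by ECL. Band densities were quantified, with β-actin as loading control.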

HepG2 xenografts = experiment: HepG2 xenograft model; assay type: in vivo, BALB/c nude mice
Procedure, shortened: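 Male BALB/c nude mice, 5–6 weeks old, were housed under SPF conditions (25 °C, 65% humidity, 12-h light/dark). They were implanted subcutaneously with 1 × 10^6 HepG2 cells. […] Excised tumors were immunostained for Ac-H3, Ac-H4, cleaved caspase-3, GSDME-N and Ki67, then image-scored over 5 fields.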

## COc1ccc(N(Cc2csc(-c3ccc(C)cc3)n2)C(=O)CCCCCC(=O)NO)cc1 [Compound 15d, N^1-hydroxy-N^7-(4-methoxyphenyl)-N^7-((2-(4-tolyl)-4-thiazolyl)methyl)heptanediamide]
HepG2 cells [1]
  colony formation: suppress the formation of colonies in a dose-dependent manner
γH2AX
  nuclear γH2AX levels: induce γH2AX expression at a much lower concentration range
HepG2 cells [2]; 0.2 µM
  apoptosis of HepG2 cells: 30%
HepG2 cells [2]; 0.5 µM
  apoptosis of HepG2 cells: 41.9%
Cl-PARP, Cl-caspase 3
  expression of Cl-PARP, Cl-caspase 3: upregulate the expression of Cl-PARP, Cl-caspase 3 in a dose-dependent manner
HepG2
  antiproliferative activity, times higher than SAHA: ~15 times
GSDME-N, Cl-caspase3
  GSDME N-terminal fragment level: elevated levels of the N-terminal fragment of gasdermin E (GSDME)
  levels of active caspase-3: elevated
HepG2 cells [3]
  G2/M: 24.34%
  S: 18.3%
  G0/G1: 57.36%
HepG2 cells [4]
  LDH release: markedly increased
Acetylated H3/H4
  level of acetyl-H3 and H4: increased the level of acetyl-H3 and H4 in a dose-dependent manner
HepG2 cells [5]
  ROS levels: dose-dependently increased
HDAC1
  HDAC1 inhibitory activity relative to SAHA: tenfold better
HDAC6
  HDAC6 inhibitory activity relative to SAHA: eightfold better
CDK4 and Cyclin D1
  levels of CDK4 and Cyclin D1: significantly reduced the levels of CDK4 and Cyclin D1 in a dose-dependent manner

## COc1ccc(N(Cc2csc(-c3ccccc3)n2)C(=O)CCCCCC(=O)NO)cc1 [Compound 15a, N^1-hydroxy-N^7-(4-methoxyphenyl)-N^7-((2-phenyl-4-thiazolyl)methyl)heptanediamide]
HepG2 cells [1]
  colony formation: suppress the formation of colonies in a dose-dependent manner
γH2AX
  nuclear γH2AX levels: induce γH2AX expression at a much lower concentration range
HepG2 cells [2]; 0.2 µM
  apoptosis of HepG2 cells: 28.2%
HepG2 cells [2]; 0.5 µM
  apoptosis of HepG2 cells: 46.5%
Cl-PARP, Cl-caspase 3
  expression of Cl-PARP, Cl-caspase 3: upregulate the expression of Cl-PARP, Cl-caspase 3 in a dose-dependent manner
HepG2
  antiproliferative activity, times higher than SAHA: ~25 times
GSDME-N, Cl-caspase3
  GSDME N-terminal fragment level: elevated levels of the N-terminal fragment of gasdermin E (GSDME)
  levels of active caspase-3: elevated
HepG2 cells [3]
  G2/M: 22.85%
  S: 13.72%
  G0/G1: 61.42%
HepG2 cells [4]
  LDH release: markedly increased
Acetylated H3/H4
  level of acetyl-H3 and H4: increased the level of acetyl-H3 and H4 in a dose-dependent manner
HepG2 cells [5]
  ROS levels: dose-dependently increased
HDAC1
  HDAC1 inhibitory activity relative to SAHA: tenfold better
HepG2 xenografts; 10 mg/kg, ip, every two days, three weeks
  tumor growth inhibition: superior inhibition observed at 10 mg/kg compared to that of SAHA
HepG2 xenografts; IHC at end of treatment
  Ac-H3/H4, Cl-caspase3 and GSDME-N in tumor tissues: induced the increase of Ac- H3/H4
  Ki67 immunostaining of tumor tissues: dose-dependent reduction in Ki67 immunostaining
HDAC6
  HDAC6 inhibitory activity relative to SAHA: eightfold better
CDK4 and Cyclin D1
  levels of CDK4 and Cyclin D1: significantly reduced the levels of CDK4 and Cyclin D1 in a dose-dependent manner
